According to ChEMBL document CHEMBL4342521 (J Med Chem, 2020):
Active and inactive are the calls of the source. No cut-off for these calls is given here.

Tests used:
IGROV-1 = test: Antiproliferative activity against human IGROV1 cells assessed as reduction in cell viability after 48 hrs by CellTiter-Blue assay; assay type: functional; conditions: IGROV-1, 48 h, read-out: LC50 (the source's name)
How it was run: (§1)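 Cells grown in RPMI1640 with 10% FBS at 37 °C, 5% CO₂. 5,000–10,000 cells/well were pre-incubated overnight, and a time-zero CellTiter-Blue read was taken. Six 10-fold dilutions (top final 10 μM) were applied for 48 h, followed by 0.125 mg/mL CellTiter-Blue for 2–4 h. Resorufin fluorescence was read at ex 560/em 590 nm. […] Triplicates.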

[1] = target: T1, Protein deacetylase HDAC6 (Homo sapiens, UniProt Q9UBN7); test: Inhibition of recombinant HDAC6 (unknown origin) using Boc-Lys(acetyl)-AMC as substrate preincubated for 1 hr followed by substrate addition and measured after 2 hrs by fluorescence based micro plate reader analysis
T1 sequence (Q9UBN7 whole entry): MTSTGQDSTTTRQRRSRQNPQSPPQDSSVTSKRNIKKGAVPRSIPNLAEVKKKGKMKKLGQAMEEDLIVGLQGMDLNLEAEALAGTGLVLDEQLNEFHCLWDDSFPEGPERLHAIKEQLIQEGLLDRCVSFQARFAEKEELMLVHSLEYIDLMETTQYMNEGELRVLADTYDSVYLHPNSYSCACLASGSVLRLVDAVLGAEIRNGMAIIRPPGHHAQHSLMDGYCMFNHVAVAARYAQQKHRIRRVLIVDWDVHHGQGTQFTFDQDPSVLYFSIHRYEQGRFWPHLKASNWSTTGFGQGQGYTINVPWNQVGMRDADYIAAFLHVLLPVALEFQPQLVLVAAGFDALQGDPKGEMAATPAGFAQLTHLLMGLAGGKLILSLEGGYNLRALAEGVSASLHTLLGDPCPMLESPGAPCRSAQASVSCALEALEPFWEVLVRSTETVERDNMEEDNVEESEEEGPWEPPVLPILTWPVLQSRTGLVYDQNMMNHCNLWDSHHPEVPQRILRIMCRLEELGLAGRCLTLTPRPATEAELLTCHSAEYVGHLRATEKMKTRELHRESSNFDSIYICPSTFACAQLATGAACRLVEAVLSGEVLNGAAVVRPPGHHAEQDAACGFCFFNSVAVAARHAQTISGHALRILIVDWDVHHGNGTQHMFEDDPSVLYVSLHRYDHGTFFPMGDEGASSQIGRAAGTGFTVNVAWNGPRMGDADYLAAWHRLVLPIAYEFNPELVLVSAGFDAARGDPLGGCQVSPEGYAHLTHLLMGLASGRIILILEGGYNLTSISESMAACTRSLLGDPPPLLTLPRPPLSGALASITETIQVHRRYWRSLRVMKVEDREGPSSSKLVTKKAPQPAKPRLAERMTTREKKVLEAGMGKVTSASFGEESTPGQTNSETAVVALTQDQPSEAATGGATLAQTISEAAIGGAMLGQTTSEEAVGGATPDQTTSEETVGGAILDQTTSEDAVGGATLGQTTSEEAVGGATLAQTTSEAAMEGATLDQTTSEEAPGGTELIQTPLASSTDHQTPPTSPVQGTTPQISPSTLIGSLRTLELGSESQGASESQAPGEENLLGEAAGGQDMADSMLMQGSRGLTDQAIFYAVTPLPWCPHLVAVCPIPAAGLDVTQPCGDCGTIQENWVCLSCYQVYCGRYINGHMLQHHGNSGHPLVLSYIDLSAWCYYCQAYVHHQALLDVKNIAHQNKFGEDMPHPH

MV4-11 [2] = test: Inhibition of autophagy in human MV4-11 cells assessed as cell death at 200 nM after 24 hrs in presence of 5 uM of chloroquine by CellTiter-blue dye based spectrophotometric analysis; assay type: functional
How it was run: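 MV4-11 cells grown 12 h, then given 200 nM test agent alone or with z-VAD, chloroquine (5 μM) or wortmannin (100 nM) for 24 h. Viability by CellTiter-Blue (0.125 mg/mL, 2–4 h), resorufin fluorescence 560/590 nm, compared with t = 0 wells; n = 3.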

Malme-3M = test: Antiproliferative activity against human MALME-3M cells assessed as reduction in cell viability after 48 hrs by CellTiter-Blue assay; assay type: functional; conditions: read-out: LC50 (the source's name); how it was run: as §1
MV4-11 [3] = test: Down regulation of STAT5 in human MV4-11 cells harboring wild type p53/FLT3-ITD mutant at 50 to 200 nM after 24 hrs by Western blot analysis; assay type: functional, cell-based
How it was run: (§2)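 Cells (1,500,000 per well) grown 12 h, then drug-treated as specified. Lysed in RIPA buffer, sonicated, centrifuged, protein normalized by BCA. Run on 4–12% Bis-Tris gels in MES, transferred, probed overnight at 4 °C with primary antibodies at 1/1000. Actin served as reference for LC3-II quantitation.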

HL-60 [4] = test: Induction of autophagy in p53 null human HL60 cells harboring wild type FLT3 assessed as LC-3 degradation at 50 to 200 nM after 24 hrs by Western blot analysis; assay type: functional, cell-based; how it was run: as §2
SR = test: Antiproliferative activity against human SR cells assessed as reduction in cell viability after 48 hrs by CellTiter-Blue assay; assay type: functional; conditions: read-out: LC50 (the source's name)
How it was run: (§3)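 NCI-60 panel lines grown in RPMI1640 with 10% FBS at 37 °C, 5% CO₂. Seeded at 5,000–10,000 cells/well and pre-incubated overnight. Exposed for 48 h to six 10-fold dilutions (top final 10 μM), with a time-zero plate read at dosing. CellTiter-Blue (0.125 mg/mL) for 2–4 h, fluorescence 560/590 nm, triplicate curves.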

HOP-92 = test: Antiproliferative activity against human HOP92 cells assessed as reduction in cell viability after 48 hrs by CellTiter-Blue assay; assay type: functional; conditions: HOP-92, 48 h, read-out: LC50 (the source's name); how it was run: as §1
MV4-11 [5] = test: Induction of pro caspase 3 cleavage in human MV4-11 cells at 200 nM after 24 hrs in presence of 5 nM bortezomib by Western blot analysis; assay type: functional, cell-based; how it was run: as §2
OVCAR-8 = test: Antiproliferative activity against human OVCAR8 cells assessed as reduction in cell viability after 48 hrs by CellTiter-Blue assay; assay type: functional; conditions: OVCAR-8, 48 h, read-out: LC50 (the source's name); how it was run: as §1
U-251 = test: Antiproliferative activity against human U251 cells assessed as reduction in cell viability after 48 hrs by CellTiter-Blue assay; assay type: functional; conditions: U-251, 48 h, read-out: LC50 (the source's name); how it was run: as §3
HL-60 [6] = test: Upregulation of P21WAF1/Cip1 protein expression in p53 null human HL60 cells harboring wild type FLT3 at 50 to 200 nM after 24 hrs by Western blot analysis; assay type: functional, cell-based
How it was run: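 RS4;11 cells were cultured in RPMI-1640 with 10% FBS and HL-60 cells in IMDM with 20% FBS. Cells were plated at 1,500,000 per well, grown 12 h, then drug-treated. Lysis was in RIPA buffer with sonication and centrifugation, and loading was normalized by BCA. Lysates were run on 4–12% Bis-Tris gels in MES buffer and transferred, and membranes were probed overnight at 4 °C with 1/1000 primary antibodies.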

**Q.** For `CCCNNC(=O)/C=C/c1ccc(CNCCc2c(C)[nH]c3ccccc23)cc1.O=C(O)C(F)(F)F`, which CC50 (IGROV-1) is on record?
**A.** > 10 µM

**Q.** What about the IC50 [1] of the same compound?
**A.** > 50 µM

**Q.** And the inhibition (MV4-11 [2])?
**A.** inactive

**Q.** What about the CC50 (Malme-3M) of the same compound?
**A.** > 10 µM

**Q.** And the Activity (MV4-11 [3])?
**A.** Active

**Q.** And the Activity (HL-60 [4])?
**A.** inactive

**Q.** And the CC50 (SR)?
**A.** > 10 µM

**Q.** And the CC50 (HOP-92)?
**A.** > 10 µM

**Q.** What about the Activity (MV4-11 [5]) of the same compound?
**A.** Active

**Q.** What about the CC50 (OVCAR-8) of the same compound?
**A.** > 10 µM

**Q.** And the CC50 (U-251)?
**A.** 4.28 µM

**Q.** And the Activity (HL-60 [6])?
**A.** Active
